Results on 14 molecules are retold here after ChEMBL document CHEMBL1147643 (J Med Chem, 2006).

Experiment [1] addresses T1, Adenosine receptor A3 (Homo sapiens) (UniProt P0DMS8).
T1 sequence (whole entry): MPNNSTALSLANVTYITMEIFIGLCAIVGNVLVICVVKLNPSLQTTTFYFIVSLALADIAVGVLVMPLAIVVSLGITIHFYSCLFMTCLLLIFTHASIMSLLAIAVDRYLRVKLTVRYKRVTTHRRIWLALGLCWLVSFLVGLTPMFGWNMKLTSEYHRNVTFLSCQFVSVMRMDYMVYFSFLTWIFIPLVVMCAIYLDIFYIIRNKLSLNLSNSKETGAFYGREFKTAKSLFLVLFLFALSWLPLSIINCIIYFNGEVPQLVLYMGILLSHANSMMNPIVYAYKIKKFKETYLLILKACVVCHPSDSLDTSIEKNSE
Nature of the experiment: Inhibition of [125I]I-AB-MECA binding to wild type adenosine A3 receptor expressed in COS7 cells at 10 uM. Type of experiment: cell-based. The following applies: COS-7.

The target of experiment [2] is Adenosine receptor A3 (Homo sapiens, UniProt P0DMS8, T94E). Nature of the experiment: Displacement of [125I]I-AB-MECA from human adenosine A3 receptor T94E mutant expressed in COS7 cells. Type of experiment: cell-based, COS-7. The procedure, abridged: (§1)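 Receptor cDNA, wild-type or mutant with mutations confirmed by sequencing, transiently transfected into COS-7 cells with Lipofectamine 2000. […] Displacement of agonist radioligand [125I]I-AB-MECA measured; Ki values derived.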
A general note: Loss of bound radioactivity is the signal in a displacement assay; it reports binding, not function.

Experiment [3] has as its target T2, Adenosine receptor A3 (Homo sapiens, UniProt P0DMS8).
T2 sequence (P0DMS8 whole entry): T1 sequence (whole entry)
Nature of the experiment: Displacement of [125I]I-AB-MECA from wild type adenosine A3 receptor expressed in COS7 cells. Type of experiment: cell-based, COS-7.

Experiment [4] deals with T3, Adenosine receptor A3 (Homo sapiens, UniProt P0DMS8, H272E). Nature of the experiment: Displacement of [125I]I-AB-MECA from human adenosine A3 receptor H272E mutant expressed in COS7 cells. Type of experiment: cell-based, COS-7.
Experiment [5] deals with Adenosine receptor A3 (Homo sapiens, UniProt P0DMS8, T94A). Nature of the experiment: Displacement of [125I]I-AB-MECA from human adenosine A3 receptor T94A mutant expressed in COS7 cells. Type of experiment: cell-based, COS-7. The procedure, abridged:
as §1

The target of experiment [6] is Adenosine receptor A3 (Homo sapiens, UniProt P0DMS8, H272D). Put plainly: Displacement of [125I]I-AB-MECA from human adenosine A3 receptor H272D mutant expressed in COS7 cells. Type of experiment: cell-based, COS-7. The procedure, abridged:
as §1

In experiment [7] the target is Adenosine receptor A3 (Homo sapiens, UniProt P0DMS8, Q167E). Put plainly: Displacement of [125I]I-AB-MECA from human adenosine A3 receptor Q167E mutant expressed in COS7 cells. Type of experiment: cell-based, COS-7. The procedure, abridged:
as §1

For experiment [8], the target named is T4, Adenosine receptor A1 (Homo sapiens) (UniProt P30542).
T4 sequence (whole entry): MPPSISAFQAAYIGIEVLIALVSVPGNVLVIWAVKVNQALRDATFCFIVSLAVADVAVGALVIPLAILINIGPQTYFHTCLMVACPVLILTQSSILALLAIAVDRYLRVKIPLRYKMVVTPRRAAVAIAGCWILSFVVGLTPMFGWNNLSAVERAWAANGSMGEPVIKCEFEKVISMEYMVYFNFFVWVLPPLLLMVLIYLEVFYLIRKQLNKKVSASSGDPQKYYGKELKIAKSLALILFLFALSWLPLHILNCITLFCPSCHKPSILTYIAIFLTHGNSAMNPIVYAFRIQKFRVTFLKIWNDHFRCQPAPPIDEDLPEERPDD
Nature of the experiment: Inhibition of human adenosine A1 receptor expressed in CHO cells at 10 uM. Type of experiment: cell-based.

Experiment [9] addresses Adenosine receptor A2a (Homo sapiens) (UniProt P29274). Put plainly: Inhibition of human adenosine A2A receptor expressed in CHO cells at 10 uM. Type of experiment: cell-based.
Experiment [10] addresses T5, Adenosine receptor A2b (Homo sapiens) (UniProt P29275).
T5 sequence (whole entry): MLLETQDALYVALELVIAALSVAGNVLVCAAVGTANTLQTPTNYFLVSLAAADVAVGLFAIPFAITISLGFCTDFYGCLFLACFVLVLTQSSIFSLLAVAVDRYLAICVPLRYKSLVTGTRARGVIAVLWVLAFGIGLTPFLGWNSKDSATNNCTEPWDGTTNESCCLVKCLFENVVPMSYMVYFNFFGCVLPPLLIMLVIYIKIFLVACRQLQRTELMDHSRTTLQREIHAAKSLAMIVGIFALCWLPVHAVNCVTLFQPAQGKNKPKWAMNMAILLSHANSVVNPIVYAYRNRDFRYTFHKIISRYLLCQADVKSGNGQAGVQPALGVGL
Put plainly: Activity against adenosine A2B receptor expressed in CHO cells by stimulation of cAMP production at 10 uM. Type of experiment: functional, cell-based. In general terms: Cyclic AMP is a second messenger, typically raised through Gs and lowered through Gi signalling.

Experiment [11] concerns the target T3, Adenosine receptor A3. Put plainly: (§2) Activity against human adenosine A3 receptor H272E mutant expressed in COS7 cells as measured by accumulation of inositol phosphate by PLC assay. Type of experiment: functional, cell-based, COS-7.
The test system of experiment [12] is T6, Adenosine receptor A3 (Homo sapiens), P0DMS8 [H272E].
T6 sequence (whole entry): T1 sequence (whole entry) with H272E
Put plainly: Inhibition of [125I]I-AB-MECA binding to human adenosine A3 receptor H272E mutant expressed in COS7 cells at 10 uM. Type of experiment: cell-based. The conditions noted are these: COS-7.

Experiment [13] shares this test system. The description is as §2. The following applies: COS-7. Type of experiment: functional, cell-based.
The target of experiment [14] is T1, Adenosine receptor A3 (Homo sapiens). Nature of the experiment: Activity against human wild type adenosine A3 receptor expressed in COS7 cells as measured by accumulation of inositol phosphate by PLC assay. Type of experiment: functional, cell-based. The following applies: COS-7.

Numbering of substitutions follows the chain as printed. pEC50, pKi: −log10 of the molar value. Calls of active or inactive are those of the source. No cut-off for these calls is given here.

Sequence of Adenosine receptor A3 (Homo sapiens, UniProt P0DMS8, T94E) (P0DMS8 whole entry T94E): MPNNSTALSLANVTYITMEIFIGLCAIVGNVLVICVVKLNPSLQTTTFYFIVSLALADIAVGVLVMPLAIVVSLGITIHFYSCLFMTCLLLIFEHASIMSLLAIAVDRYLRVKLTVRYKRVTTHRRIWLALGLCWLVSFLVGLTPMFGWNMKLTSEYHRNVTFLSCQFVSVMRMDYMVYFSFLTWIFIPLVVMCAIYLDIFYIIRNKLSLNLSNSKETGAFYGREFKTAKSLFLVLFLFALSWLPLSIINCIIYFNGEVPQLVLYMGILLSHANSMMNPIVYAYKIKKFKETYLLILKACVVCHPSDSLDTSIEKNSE
Sequence of Adenosine receptor A3 (Homo sapiens, UniProt P0DMS8, H272D) (P0DMS8 whole entry H272D): as the sequence (P0DMS8 whole entry T94E) above, with E94T, H272D counted along it
T3 sequence (P0DMS8 whole entry H272E): as the sequence (P0DMS8 whole entry T94E) above, with E94T, H272E counted along it
Sequence of Adenosine receptor A2a (Homo sapiens) (P29274 whole entry): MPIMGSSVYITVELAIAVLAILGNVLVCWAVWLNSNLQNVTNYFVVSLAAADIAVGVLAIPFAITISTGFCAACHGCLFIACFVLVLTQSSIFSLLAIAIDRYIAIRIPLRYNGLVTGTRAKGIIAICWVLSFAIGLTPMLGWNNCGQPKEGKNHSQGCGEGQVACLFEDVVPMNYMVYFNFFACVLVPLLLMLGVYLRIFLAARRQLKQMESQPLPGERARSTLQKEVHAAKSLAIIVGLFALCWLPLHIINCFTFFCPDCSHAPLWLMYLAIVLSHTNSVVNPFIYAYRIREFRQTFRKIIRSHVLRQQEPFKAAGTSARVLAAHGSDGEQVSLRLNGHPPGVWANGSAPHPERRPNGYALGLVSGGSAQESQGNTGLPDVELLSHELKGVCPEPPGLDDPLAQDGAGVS
Sequence of Adenosine receptor A3 (Homo sapiens, UniProt P0DMS8, T94A) (P0DMS8 whole entry T94A): as the sequence (P0DMS8 whole entry T94E) above, with E94A counted along it
Sequence of Adenosine receptor A3 (Homo sapiens, UniProt P0DMS8, Q167E) (P0DMS8 whole entry Q167E): as the sequence (P0DMS8 whole entry T94E) above, with E94T, Q167E counted along it

Usually inhibition stands for the relative decrease from the control value, in per cent. A higher inhibition goes with a strong effect. As usually defined, the pKi is −log10 of the Ki, conventionally taken in molar units. Usually pEC50 stands for the EC50 on a negative log10 scale, so that one unit is a factor of ten. Read a high pEC50 as a small EC50. In the case of `NC(=O)N[C@H]1[C@@H](O)[C@H](n2cnc3c(NCc4cccc(I)c4)ncnc32)O[C@@H]1CO`, the inhibition is 9% in experiment [1], under 10% in experiment [8] and under 10% in [9]. Also, the pKi on Adenosine receptor A3 [2] was under 5.00; on Adenosine receptor A3 [3], under 5.00; at Adenosine receptor A3 [4] it was 6.66; at Adenosine receptor A3 [5] it was under 5.00; at Adenosine receptor A3 [6] it was 6.33; at Adenosine receptor A3 [7], under 4.00. Moreover, in [10], the result was inactive. Further, the negative logarithm of the EC50 (pEC50) on Adenosine receptor A3 [11] is 6.74.
Turning to `CNC(=O)[C@H]1O[C@@H](n2cnc3c(NCc4cc(Cl)ccc4OC)ncnc32)[C@H](O)[C@@H]1CN`, the pKi is 6.07 on Adenosine receptor A3 [2]; 6.25 at Adenosine receptor A3 [3]; 6.23 at Adenosine receptor A3 [4]; 6.41 on Adenosine receptor A3 [6]; 5.14 at Adenosine receptor A3 [7].
For the molecule `CNC(=O)[C@H]1O[C@@H](n2cnc3c(NCc4cccc(I)c4)ncnc32)[C@H](O)[C@@H]1CN`, the pKi at Adenosine receptor A3 [2] is 6.96; at Adenosine receptor A3 [3], 6.86; at Adenosine receptor A3 [4], 6.73; on Adenosine receptor A3 [5], 6.92; at Adenosine receptor A3 [6], 6.92; on Adenosine receptor A3 [7], 6.24.
As to `NC[C@H]1[C@@H](O)[C@H](n2cnc3c(N)ncnc32)O[C@@H]1CO`, the inhibition in experiment [1] worked out at 3%; in [12] it was 2%.
In the case of `NC[C@H]1[C@@H](O)[C@H](n2cnc3c(NCc4cccc(I)c4)ncnc32)O[C@@H]1CO`, the pKi at Adenosine receptor A3 [2] is 5.00; at Adenosine receptor A3 [3] it was 5.02; at Adenosine receptor A3 [4], 6.21; on Adenosine receptor A3 [5] it was 4.97; at Adenosine receptor A3 [6], 6.07; at Adenosine receptor A3 [7] it was under 5.00.
Take `COc1ccc(Cl)cc1CNc1ncnc2c1ncn2[C@@H]1O[C@H](CO)[C@@H](CN)[C@H]1O`: the pKi at Adenosine receptor A3 [2] was under 5.00; at Adenosine receptor A3 [3], 4.86; on Adenosine receptor A3 [4], 6.15; at Adenosine receptor A3 [5], 5.01; at Adenosine receptor A3 [6], 5.70; on Adenosine receptor A3 [7], under 5.00.
Turning to `NNC(=O)[C@H]1O[C@@H](n2cnc3c(N)ncnc32)[C@H](O)[C@@H]1O`, the pKi is 5.82 at Adenosine receptor A3 [3] and under 5.00 at Adenosine receptor A3 [4].
Turning to `CNC(=O)[C@H]1O[C@@H](n2cnc3c(NCc4cccc(I)c4)ncnc32)[C@H](O)[C@@H]1NC(N)=O`, the inhibition in experiment [1] was 5%; in [8], under 10%; in experiment [9] it was under 10%. The pKi at Adenosine receptor A3 [4] was 5.57.
On to `CNC(=O)[C@H]1O[C@@H](n2cnc3c(NC)ncnc32)[C@H](O)[C@@H]1NC(N)=O`, for which the inhibition in experiment [1] is 7%; in experiment [12], 7%; in experiment [8], under 10%; in [9], under 10%.
Consider `CC(=O)NC[C@H]1[C@@H](O)[C@H](n2cnc3c(NCc4cccc(I)c4)ncnc32)O[C@@H]1CO`, for which the inhibition in [1] was 15%. The pKi on Adenosine receptor A3 [2] is under 5.00; at Adenosine receptor A3 [3] it was under 5.00; at Adenosine receptor A3 [4], 6.15; at Adenosine receptor A3 [5] it was under 5.00; on Adenosine receptor A3 [6], 6.00; on Adenosine receptor A3 [7], under 5.00.
In the case of `[N-]=[N+]=NC[C@H]1S[C@@H](n2cnc3c(NCc4cccc(I)c4)ncnc32)[C@H](O)[C@@H]1O`, the pKi is 7.66 on Adenosine receptor A3 [3] and 6.64 at Adenosine receptor A3 [4]. The result in [13] and in experiment [14] was inactive.
With `CNc1ncnc2c1ncn2[C@@H]1O[C@H](CO)[C@@H](NC(N)=O)[C@H]1O`, the inhibition was 3% in experiment [1], 30% in [12], under 10% in experiment [8] and under 10% in experiment [9].
For the molecule `NC(=O)N[C@H]1[C@@H](O)[C@H](n2cnc3c(NCc4cccc(I)c4)nc(Cl)nc32)O[C@@H]1CO`, the inhibition in experiment [1] is 47%; in [8], 34%; in [9], under 10%. On Adenosine receptor A3 [4], this molecule showed a pKi of 6.70.
Turning to `CNC(=O)[C@H]1O[C@@H](n2cnc3c(NCc4cccc(I)c4)ncnc32)[C@H](O)[C@@H]1N=[N+]=[N-]`, the negative logarithm of the Ki (pKi) was 5.70 at Adenosine receptor A3 [2]; 5.65 at Adenosine receptor A3 [3]; 6.73 on Adenosine receptor A3 [4]; 5.86 at Adenosine receptor A3 [5]; 6.85 on Adenosine receptor A3 [6]. The result in experiment [13] and in experiment [14] was inactive.
